The values that follow come from ChEMBL document CHEMBL4017507 (J Med Chem, 2017).

The test system of series [1] is Human betaherpesvirus 5. The series is described as follows: Antiviral activity against human cytomegalovirus AD-169 infected in human HEL cells assessed as inhibition of virus-induced cytopathic effect. As to conditions: Human betaherpesvirus 5, AD-169, HEL. Format: functional, cell-based. The method in brief:
(§1)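 Confluent HEL fibroblast monolayers were inoculated in 96-well plates with 100 CCID50 of virus in the presence of serially varied compound concentrations. Cytopathicity was scored once untreated infected controls reached full CPE.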

In series [2] the test system is Human immunodeficiency virus 1. In words: Antiviral activity against HIV1 X4LAI.04 infected in human MT4 cells assessed as decrease in viral replication by p24gag-based luminex assay. Format: functional, cell-based. To be noted: Human immunodeficiency virus 1, X4LAI.04, MT4. The method in brief:
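10^6 MT-4 cells were infected with HIV-1 X4LAI.04 (7 ng p24) for 2 h at 37 °C, then washed with PBS and resuspended. Compounds were added and cultures were kept 3 days at 37 °C. Supernatant p24 was measured by bead-based Luminex. Inhibition was calculated as (1 − p24 treated/p24 untreated) × 100, and EC50 was derived from it.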

The test system of the next series is MT4. The series is described as follows: Cytotoxicity against human MT4 cells assessed as reduction in cell viability by cell counting method. Format: cell-based. The method in brief: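 MT-4 cultures, untreated or treated, were assessed with an automated cell counter using propidium iodide staining to enumerate total and dead cells.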
Another series relates to CCRF-CEM. The series is described as follows: Cytostatic activity human CEM cells assessed as reduction in cell viability after 72 hrs by cell counting method. Format: cell-based. As to conditions: ccrf-cem, 72 h. The gist of the method:
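(5–7.5) × 10^? CEM cells per well were grown with compound for 72 h at 37 °C under humidified CO2. Cells were counted in a Coulter counter.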

The test system of series [3] is Human immunodeficiency virus 1. The series is described as follows: Antiviral activity against HIV1 X4LAI.04 infected in human tonsillar tissues assessed as inhibition of virus-induced cytopathic effect by p24gag-based luminex assay. Format: functional. To be noted: Human immunodeficiency virus 1, X4LAI.04. The gist of the method:
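Tonsillectomy tissue blocks of 2–3 mm³ were cultured on collagen sponge gels at the air–liquid interface, 27 blocks per donor per condition. Blocks were pretreated with compound overnight, infected with HIV-1 X4LAI.04 and cultured 12 days, with drug replenished at each medium change every 3 days. Medium p24 was measured by Luminex. Inhibition was calculated against untreated tissue, and EC50 was derived from it.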

Series [4] concerns Human alphaherpesvirus 1. The series is described as follows: Antiviral activity against Herpes simplex virus 1 KOS infected in human HEL cells assessed as inhibition of virus-induced cytopathic effect. It is filed as functional, cell-based. To be noted: Human alphaherpesvirus 1, KOS. The gist of the method:
as §1

The test system of another series is Human alphaherpesvirus 2. The series is described as follows: Antiviral activity against Herpes simplex virus 2 G infected in human HEL cells assessed as inhibition of virus-induced cytopathic effect. It is filed as functional, cell-based. To be noted: Human alphaherpesvirus 2, strain G. The method in brief: as §1
The subject of series [5] is Human alphaherpesvirus 1. The series is described as follows: Antiviral activity against ACV-resistant thymidine kinase deficient Herpes simplex virus 1 KOS infected in human HEL cells assessed as inhibition of virus-induced cytopathic effect. Format: functional, cell-based. To be noted: Human alphaherpesvirus 1, KOS. The method in brief:
as §1

Series [6] in a line: Cytotoxicity against human HEL cells assessed as alteration to cell morphology by microscopic analysis. Format: cell-based. The gist of the method:
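Minimal cytotoxic concentration is the compound concentration giving a microscopically visible alteration of HEL cell morphology, scored in the antiviral assay cultures.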

The test system of series [7] is Human betaherpesvirus 5. The series is described as follows: Antiviral activity against human cytomegalovirus Davis infected in human HEL cells assessed as inhibition of virus-induced cytopathic effect. Format: functional, cell-based. To be noted: Human betaherpesvirus 5, Davis. The method in brief: as §1
In series [8] the test system is Human alphaherpesvirus 3. In words: Antiviral activity against Varicella-Zoster virus OKA infected in human HEL cells assessed as inhibition of virus-induced cytopathic effect. It is filed as functional, cell-based. To be noted: Human alphaherpesvirus 3, strain Oka vaccine. The gist of the method: (§2)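 Confluent HEL fibroblast cultures were inoculated with 20 PFU of VZV in the presence of varying compound concentrations. Plaque formation was recorded once untreated infected controls reached completion.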

Series [9] has as its system Human alphaherpesvirus 3. The series is described as follows: Antiviral activity against thymidine kinase deficient Varicella-Zoster virus 07-1 infected in human HEL cells assessed as inhibition of virus-induced cytopathic effect. Format: functional, cell-based. As to conditions: Human alphaherpesvirus 3, 07-1, HEL. The method in brief: as §2
The subject of the next series is HEL. The series is described as follows: Cytotoxicity against human HEL cells assessed as cell growth inhibition by cell counting method. Format: cell-based.
A short description of series [10]: Drug metabolism assessed as carboxypeptidase Y (unknown origin)-mediated metabolite 81 peak formation measured with in 30 mins by [31P]-NMR spectroscopic analysis. Format: ADME. To be noted: human, 0.5 h.
The nature of series [11]: Prodrug activation assessed as carboxypeptidase Y (unknown origin)-mediated 2-{5-[2-(2-Amino-6-chloro-purin-9-yl)-ethyl]-2-oxo-2lambda(5)-[1,3,2]dioxaphosphinan-2-ylamino}-propionic acid anion peak formation measured with in 1 hr by [31P]-NMR spectroscopic analysis. To be noted: human.
Series [12] is described as follows: Prodrug activation assessed as carboxypeptidase Y (unknown origin)-mediated 2-((4-(2-amino-6-chloro-9H-purin-9-yl)-2-(hydroxymethyl)butoxy)oxidophosphorylamino)propanoate peak formation measured after […] by [31P]-NMR spectroscopic analysis. To be noted: human.
Series [13] is described as follows: Prodrug activation assessed as carboxypeptidase Y (unknown origin)-mediated 2-((4-(2-amino-6-chloro-9H-purin-9-yl)-2-(hydroxymethyl)butoxy)oxidophosphorylamino)propanoate formation measured after 8 hrs by [31P]-NMR spectroscopic analysis. As to conditions: human.
Series [14] is described as follows: Prodrug activation assessed as carboxypeptidase Y (unknown origin)-mediated 2-((4-(2-amino-6-chloro-9H-purin-9-yl)-2-(hydroxymethyl)butoxy)oxidophosphorylamino)propanoate formation by mass spectroscopic analysis. As to conditions: human.
Series [15] can be described thus: Drug metabolism assessed as carboxypeptidase Y (unknown origin)-mediated metabolite 81 formation measured after 2 hrs by [31P]-NMR spectroscopic analysis. It is filed as ADME. As to conditions: human.
Series [16] is described as follows: Drug metabolism assessed as carboxypeptidase Y (unknown origin)-mediated metabolite 79 formation measured after 2 hrs by [31P]-NMR spectroscopic analysis. Format: ADME. As to conditions: human.

Molecules are shown by their SMILES.

Consider `C[C@H](NP(=O)(OCC(CO)CCn1cnc2c(Cl)nc(N)nc21)Oc1ccccc1)C(=O)OCc1ccccc1` (mixture of isomers), for which the EC50 with Human betaherpesvirus 5 [1] was > 100 µM; in [2] it was 1 µM; in series [3], 4 µM; in the series with Human alphaherpesvirus 1 [4], > 100 µM; with Human alphaherpesvirus 2, > 100 µM; in the series on Human alphaherpesvirus 1 [5] it was > 100 µM. Besides, the EC50 with Human betaherpesvirus 5 [7] was > 100 µM; in the series on Human alphaherpesvirus 3 [8], 37.3 µM; with Human alphaherpesvirus 3 [9], 42.9 µM. The IC50 with MT4 worked out at 20 µM. In addition, the CC50 in the series with CCRF-CEM was 33 µM; in the series with HEL it was 39 µM. The MCC in [6] was > 100 µM. In series [10], the Drug metabolism result is on record as “Metabolite_Detected”.

As to `C[C@H](NP1(=O)OCC(OCn2cnc3c(Cl)nc(N)nc32)CO1)C(=O)OCc1ccccc1` (stereo not given in full), the EC50 in [2] was 85 µM; in [3], 9 µM; with Human alphaherpesvirus 1 [4], > 100 µM; in the series on Human alphaherpesvirus 2, > 100 µM; in the series on Human alphaherpesvirus 1 [5] it was > 100 µM. Moreover, the IC50 in the series with MT4 turned out to be 150 µM. For the same molecule, in the series with CCRF-CEM, the CC50 worked out at 165 µM. For the same molecule, the MCC in series [6] was > 100 µM. Further, the Drug metabolism result in series [11], in series [12], in series [13] and in series [14] was “Metabolite_Detected” in each case.

For the molecule `CCCOC(=O)[C@H](C)NP(=O)(OCC(CO)CCn1cnc2c(OC)nc(N)nc21)Oc1cccc2ccccc12` (stereo not given in full), the EC50 was 32 µM in the series on Human betaherpesvirus 5 [1]; 11 µM in [2]; 14 µM in the series with Human alphaherpesvirus 1 [4]; 15 µM in the series with Human alphaherpesvirus 2; ≥ 20 µM with Human alphaherpesvirus 1 [5]; 50 µM with Human betaherpesvirus 5 [7]. The EC50 in the series with Human alphaherpesvirus 3 [8] came out at 3.7 µM; in the series with Human alphaherpesvirus 3 [9] it was 9.1 µM. Further, in the series on MT4, the IC50 was found to be 13 µM. For the same molecule, the CC50 in the series on CCRF-CEM was 17 µM; with HEL it was 14.4 µM. Also, the MCC in [6] lay in the range of 50 to 100 µM. The Drug metabolism result in [15] and in [16] was “Metabolite_Detected” each time.
